{"data": "Published values gathered from unrelated publications", "CECR2": "Chromatin remodeling regulator CECR2 (CECR2, Homo sapiens, UniProt Q9BXF3)", "CASK": "Peripheral plasma membrane protein CASK (CASK, Homo sapiens, UniProt O14936)", "SLC6A2": "Sodium-dependent noradrenaline transporter (SLC6A2, Homo sapiens, UniProt P23975)"}
{"Compound": "Cc1cc2c(cc1N1C(=O)c3cccc4c(Cl)ccc(c34)C1=O)n(C)c(=O)n2C", "target": "CECR2", "test": "thermal stability, DSF", "setting": "10 µM", "measurement": "ΔTm", "result": "3.5 °C"}
{"Compound": "CCCOc1ccc(OC)c(F)c1C(=O)c1ccc(C(=O)N[C@@H]2CNC[C@H]2NC(=O)c2ccc3[nH]ncc3c2)cc1", "target": "cAMP-dependent protein kinase catalytic subunit PRKX (PRKX, Homo sapiens, UniProt P51817)", "test": "enzyme activity, inhibitor", "setting": "0.75 µM", "measurement": "remaining activity", "result": "4%"}
{"Compound": "CNC(=O)c1cc(Oc2ccc(NC(=O)Nc3ccc(Cl)c(C(F)(F)F)c3)cc2)ccn1", "target": "Serine/threonine-protein kinase Chk2 (CHEK2, Homo sapiens, UniProt O96017, R145W)", "test": "enzyme activity, inhibitor", "setting": "0.3 µM", "measurement": "inhibition", "result": "-8%"}
{"Compound": "Nc1ncnc2occ(-c3ccc(NC(=O)Nc4cc(C(F)(F)F)ccc4F)cc3)c12", "target": "CASK", "test": "cell-free assay", "setting": "20 µM", "measurement": "remaining signal", "result": "56%"}
{"Compound": "Cc1ccc(C(=O)Nc2ccc(CN3CCN(C)CC3)c(C(F)(F)F)c2)cc1C#Cc1cnc2cccnn12", "target": "CASK", "test": "cell-free assay", "setting": "23.5 nM", "measurement": "remaining signal", "result": "84%"}
{"Compound": "CC(C)(C)c1nc2c(s1)c1nc(N)ncc1c1ccc(NS(=O)(=O)c3c(F)cccc3F)c(F)c12", "target": "Mitotic checkpoint serine/threonine-protein kinase BUB1 beta (BUB1B, Homo sapiens, UniProt O60566)", "test": "enzyme activity, inhibitor, radiometric", "setting": "1 µM", "measurement": "remaining activity", "result": "89%"}
{"Compound": "Cc1ccc(Nc2nccc(N(C)c3ccc4c(C)n(C)nc4c3)n2)cc1S(N)(=O)=O", "target": "Serine/threonine-protein kinase Chk2 (CHEK2, Homo sapiens, UniProt O96017)", "test": "enzyme activity, inhibitor", "setting": "10 µM", "measurement": "inhibition", "result": "44%"}
{"Compound": "Fc1ccc(C(c2ccc(F)cc2)c2nnnn2CCCN2CCC(Cc3ccccc3)CC2)cc1", "target": "SLC6A2", "test": "transporter uptake, inhibitor", "test system": "HEK293", "setting": "1 µM", "measurement": "inhibition", "result": "39.7%"}
{"Compound": "CC(C)CCC[C@@H](C)[C@H]1CC[C@H]2[C@@H]3[C@H](O)CC4=CC(=O)CC[C@]4(C)[C@H]3CC[C@]12C", "target": "7-alpha-hydroxycholest-4-en-3-one 12-alpha-hydroxylase (Homo sapiens, UniProt Q9UNU6)", "test": "enzyme activity, substrate", "measurement": "Km", "result": "0.505 µM"}
{"Compound": "Fc1ccc(C(c2ccc(F)cc2)c2nnnn2CCCCN2CCN(Cc3ccccc3)CC2)cc1", "target": "SLC6A2", "test": "transporter uptake, inhibitor", "test system": "HEK293", "setting": "1 µM", "measurement": "inhibition", "result": "95%"}
{"Compound": "CC(=O)N[C@H]1CSSC[C@@H](C(=O)N[C@H](Cc2c[nH]c3ccccc23)C(N)=O)NC(=O)[C@H](Cc2ccccc2)NC(=O)[C@H](CCCNC(=N)N)NC1=O", "target": "Melanocortin receptor 4 (MC4R, Homo sapiens, UniProt P32245)", "test": "cAMP, agonist", "test system": "HEK293", "setting": "3 min", "measurement": "Emax", "result": "0%"}
{"Compound": "c1ccc(CCCC2CCN(CCCn3nnnc3C(c3ccccc3)c3ccccc3)CC2)cc1", "target": "SLC6A2", "test": "transporter uptake, inhibitor", "test system": "HEK293", "setting": "1 µM", "measurement": "inhibition", "result": "84.9%"}
{"Compound": "C[S+]([O-])c1ccc(-c2nc(-c3ccncc3)c(-c3ccc(F)cc3)[nH]2)cc1 (stereo not shown)", "target": "CECR2", "test": "thermal stability, DSF", "setting": "10 µM", "measurement": "ΔTm", "result": "0.89 °C"}
